Test results published in the array DNA melting data of Ke et al. (doi:10.1101/2024.01.08.574731).

How the values were obtained:
[1] = melting temperature; fluorescence melt of hairpins on a sequencing array, two-state fit, raised by 9.35 °C to match UV melts; conditions: sodium 0.088 M
Summary of the method: (§1)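 Melting temperature and folding enthalpy were obtained by bootstrapped two-state fitting. Fits used Cy3 fluorescence of library hairpins with annealed Cy3 and quencher oligos on a sequenced MiSeq flow cell, imaged in 50 mM Na-HEPES pH 8.0, 25 mM NaCl in 2.5 °C steps up to 60 °C and normalised to pre-quench Cy3 and control constructs. Four replicates were combined by inverse-variance weighting, and fitted temperatures were raised by 9.35 °C to match UV melts.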

[2] = folding enthalpy; higher = less favourable; fluorescence melt of hairpins on a sequencing array, two-state fit; conditions: sodium 0.088 M
Summary of the method: as §1

Sequence	Tm [1] [°C]	folding enthalpy [2] [kcal/mol]
GATCCGTTTGCGGATC ((((((....))))))	62.3	-37.7
GATCCTAAAGAGGATC ((((((....))))))	46.1	-31.3
GATCCTAATCAGGATC ((((((....))))))	50.5	-38.6
GATCCTACAGAGGATC ((((((....))))))	50.4	-29.6
GATCCTAGACAGGATC ((((((....))))))	50.4	-36.5
GATCCTATAAGGATC ((((((...))))))	55.2	-37.8
GATCCTATCGAGGATC ((((((....))))))	51.9	-27.1
GATCCTATGAGGATC ((((((...))))))	53.7	-34.7
GATCCTATGTAGGATC ((((((....))))))	54.5	-34.9
GATCCTCAAAAGGATC ((((((....))))))	51.3	-32.5
GATCCTCACCAGGATC ((((((....))))))	50.9	-38.6
GATCCTCACGAGGATC ((((((....))))))	54.8	-43.3
GATCCTCAGAAGGATC ((((((....))))))	51	-35.3
GATCCTCATAAGGATC ((((((....))))))	52.6	-34.4
GATCCTCATGAGGATC ((((((....))))))	58.4	-41.1
GATCCTCCACAGGATC ((((((....))))))	50.8	-36
GATCCTCCCAGGATC ((((((...))))))	55.7	-35.8
GATCCTCCGAAGGATC ((((((....))))))	48.7	-16.6
GATCCTCCGTAGGATC ((((((....))))))	48.5	-20.4
GATCCTCCTAAGGATC ((((((....))))))	53.4	-37.5
GATCCTCGCTAGGATC ((((((....))))))	51.2	-35.6
GATCCTCGGAGGATC ((((((...))))))	51.6	-33.5
GATCCTCTCGAGGATC ((((((....))))))	58	-42.4
GATCCTCTGAAGGATC ((((((....))))))	51.6	-36.8

Sequence	Tm [1] [°C]	folding enthalpy [2] [kcal/mol]
GATCCTCTTAGGATC ((((((...))))))	55.2	-35.3
GATCCTCTTGAGGATC ((((((....))))))	61.3	-41
GATCCTGAATAGGATC ((((((....))))))	59	-39.2
GATCCTGACAAGGATC ((((((....))))))	63	-38
GATCCTGACGAGGATC ((((((....))))))	56.9	-36.4
GATCCTGAGCAGGATC ((((((....))))))	52.3	-36.9
GATCCTGAGGAGGATC ((((((....))))))	49.2	-34
GATCCTGATAGGATC ((((((...))))))	53.2	-31.6
GATCCTGATGAGGATC ((((((....))))))	51.1	-31.9
GATCCTGCAGAGGATC ((((((....))))))	56	-39.5
GATCCTGGAGAGGATC ((((((....))))))	54	-34.7
GATCCTGGCAAGGATC ((((((....))))))	63.3	-44.6
GATCCTGGGAAGGATC ((((((....))))))	59.7	-42.3
GATCCTGGGAGGATC ((((((...))))))	51	-33.8
GATCCTGGTCAGGATC ((((((....))))))	55.5	-41.8
GATCCTGTCTAGGATC ((((((....))))))	56	-39.4
GATCCTGTTCAGGATC ((((((....))))))	56.8	-39.1
GATCCTTCTAAGGATC ((((((....))))))	54.4	-47.8
GATCCTTCTAGGATC ((((((...))))))	57.1	-30.6
GATCCTTGGCAGGATC ((((((....))))))	49.4	-35.3
GATCCTTGGTAGGATC ((((((....))))))	51.1	-31.6
GATCCTTGTAGGATC ((((((...))))))	55.1	-34.4
GATCCTTGTGAGGATC ((((((....))))))	56.1	-38
GATCCTTTACAGGATC ((((((....))))))	51.1	-51.6

Sequence	Tm [1] [°C]	folding enthalpy [2] [kcal/mol]
GATCCTTTATAGGATC ((((((....))))))	53.4	-40.2
GATCCTTTGGAGGATC ((((((....))))))	53.3	-39.5
GATCCTTTGTAGGATC ((((((....))))))	52.6	-39.7
GATCCTTTTCAGGATC ((((((....))))))	52.6	-32.6
GATCCTTTTGAGGATC ((((((....))))))	54.1	-36.9
GATCGAAAATCGATC ((((((...))))))	47.6	-29.9
GATCGAAACCTCGATC ((((((....))))))	51.3	-39.6
GATCGAAATATCGATC ((((((....))))))	49	-32.7
GATCGAAATTCGATC ((((((...))))))	48.9	-33.7
GATCGAACGTCGATC ((((((...))))))	49.3	-34.9
GATCGAACTTCGATC ((((((...))))))	51	-31.3
GATCGAAGGTTCGATC ((((((....))))))	52.1	-31.2
GATCGAATGGTCGATC ((((((....))))))	51.4	-20.2
GATCGAATGTCGATC ((((((...))))))	50.6	-31.5
GATCGAATTGTCGATC ((((((....))))))	50	-41.9
GATCGACACTTCGATC ((((((....))))))	53.4	-48.6
GATCGACATGTCGATC ((((((....))))))	61.3	-41.7
GATCGACCCGTCGATC ((((((....))))))	60.1	-47.1
GATCGACCGCTCGATC ((((((....))))))	51.7	-45.2
GATCGACCGGTCGATC ((((((....))))))	61.5	-51.5
GATCGACCGTTCGATC ((((((....))))))	50.7	-46
GATCGACCTTCGATC ((((((...))))))	51	-35.6
GATCGACGAAAGTCAATC (((.(((....))).)))	40.3	-20.5
GATCGACGAGTCGATC ((((((....))))))	64	-45.8

Sequence	Tm [1] [°C]	folding enthalpy [2] [kcal/mol]
GATCGACGTCTCGATC ((((((....))))))	50	-42.3
GATCGACTCATCGATC ((((((....))))))	51.8	-41.7
GATCGACTCCTCGATC ((((((....))))))	51.6	-38.6
GATCGACTCTTCGATC ((((((....))))))	52.7	-39.5
GATCGACTGCTCGATC ((((((....))))))	50.9	-43.4
GATCGACTGTCGATC ((((((...))))))	51.4	-49
GATCGACTTCTCGATC ((((((....))))))	51.5	-41
GATCGACTTTCGATC ((((((...))))))	51.7	-22.2
GATCGAGAACTCGATC ((((((....))))))	57	-37.6
GATCGAGAGTTCGATC ((((((....))))))	50.5	-36.7
GATCGAGCGATCGATC ((((((....))))))	57.5	-35.6
GATCGAGCGTTCGATC ((((((....))))))	52.1	-45.4
GATCGAGCTTTCGATC ((((((....))))))	52.6	-35.1
GATCGAGGCGTCGATC ((((((....))))))	55.1	-40.6
GATCGAGGCTCGATC ((((((...))))))	55.5	-42.1
GATCGAGGTATCGATC ((((((....))))))	58.7	-39.6
GATCGAGGTCTCGATC ((((((....))))))	55.8	-38.5
GATCGAGGTTCGATC ((((((...))))))	51.6	-38.6
GATCGAGTTGTCGATC ((((((....))))))	52.8	-39.4
GATCGAGTTTCGATC ((((((...))))))	53	-31.4
GATCGATACTCGATC ((((((...))))))	51.3	-41.3
GATCGATAGATCGATC ((((((....))))))	61.1	-18.9
GATCGATAGTCGATC ((((((...))))))	48.7	-30.3
GATCGATAGTTCGATC ((((((....))))))	50.8	-39.3
